Results from different studies.
Compare with care: the assays were run in different laboratories.
Target: Serine/threonine-protein kinase pim-3 (PIM3, Homo sapiens, UniProt Q86V86)

The remaining binding of `CN(C)c1nccc(-c2cnn3ncccc23)n1` is reported as 56% (binding; 1 µM).
With `O=C(NCC1CCOCC1)c1n[nH]cc1NC(=O)c1c(F)cccc1F` the remaining binding was 99% (binding; competition with immobilised ligand; 1 µM).
`Cc1cnc(Nc2ccc(C(=O)N3CCC(N4CCCC4)CC3)cc2)nc1-c1cc2ccccc2s1` gave a remaining binding of 60% (binding; competition with immobilised ligand; 1 µM).
The remaining binding of `N#CC1(c2ccccn2)CCN(Cc2cc(C(=O)N3CCCC3)c(=O)n3ccccc23)CC1` is reported as 99% (cell-free assay; competition with immobilised ligand; 1 µM).
`N[C@@H]1CCN(c2nccc(-c3cnn4ncccc34)n2)C1` has a remaining binding of 100% (binding; 1 µM).
With `COc1ccc2c(c1)O[C@H](c1ccc(OC)c(OC)c1)C[C@@H]2NC(=O)C1(c2ccc3c(c2)OC(F)(F)O3)CC1` the remaining binding was 100% (cell-free assay; competition with immobilised ligand; 1 µM).
With `COc1cnc(Nc2cccc(S(N)(=O)=O)c2)nc1N1CCN(c2ccccc2)CC1` the remaining binding was 94% (binding; competition with immobilised ligand; 1 µM).
For `CCc1ccccc1C(=O)Nc1n[nH]c2c(C)c(F)c(C3C(C#N)=C(C)N(C)C(C)=C3C#N)cc12`, the remaining binding was 100% (cell-free assay; competition with immobilised ligand; 1 µM).
For `C[C@@H]1CCN(c2nccc(-c3cnn4ncccc34)n2)C1`, the remaining binding was 92% (binding; 1 µM).
`c1cncc(-c2cccc(Nc3nccc(NC4CCCCC4)n3)c2)c1` has a remaining binding of 71% (binding; competition with immobilised ligand; 10 µM).
For `CN([C@@H]1CCc2c(CC(=O)O)c3cc(S(C)(=O)=O)ccc3n2C1)S(=O)(=O)c1ccc(F)cc1`, the remaining binding was 100% (cell-free assay; competition with immobilised ligand; 1 µM).
`COc1cnc(Nc2cccc(S(N)(=O)=O)c2)nc1N1CCN(c2ccccc2)C(=O)C1` has a remaining binding of 100% (binding; competition with immobilised ligand; 1 µM).
`O=C(c1ccc(Nc2ncc(Cl)c(-c3cc4ccccc4s3)n2)cc1)N1CCC(N2CCCC2)CC1` has a remaining binding of 75% (binding; competition with immobilised ligand; 1 µM).
For `F[C@@H]1CCN(c2nccc(-c3cnn4ncccc34)n2)C1`, the remaining binding was 100% (binding; 1 µM).
`Nc1ncc2c(n1)-c1c([nH]c3ccc(C#CC4CC4)cc13)CCCC2` gave a remaining binding of 76% (binding; competition with immobilised ligand; 1 µM).
`C[C@@H]1CN(c2ccc3ncc(-c4ccc5[nH]nc(C6CC6)c5c4)n3n2)C[C@H](C)O1` has a remaining binding of 33% (binding; competition with immobilised ligand; 0.5 µM).
For `CN(c1nccc(-c2cnn3ncccc23)n1)C1CC1`, the remaining binding was 100% (binding; 1 µM).
For `CO[C@H]1CC[C@H](CNc2ccc(S(=O)(=O)NC(=O)c3ccc(N4CCN(CC5=C(c6ccc(Cl)cc6)CC(C)(C)CC5)CC4)cc3Oc3cnc4[nH]ccc4c3)cc2[N+](=O)[O-])CC1`, the remaining binding was 74% (cell-free assay; competition with immobilised ligand; 1 µM).
For `O=C(c1ccc(Nc2nccc(-c3cc4ccccc4s3)n2)cc1)N1CCC(N2CCCC2)CC1`, the remaining binding was 78% (binding; competition with immobilised ligand; 1 µM).
For `COc1ccnn2ncc(-c3ccnc(N(C)C)n3)c12`, the remaining binding was 81% (binding; 1 µM).
`Cc1nccc(COC(=O)N2C[C@@H]3[C@@H](CNC(=O)c4ccc5[nH]nnc5c4)[C@@H]3C2)n1` gave a remaining binding of 97% (cell-free assay; competition with immobilised ligand; 1 µM).
The remaining binding of `CC(C)(C)c1ccc(-c2nc(CBr)nn2-c2cccc(O)c2)cc1` is reported as 100% (cell-free assay; competition with immobilised ligand; 10 µM).
The remaining binding of `Cc1cnn2ncc(-c3ccnc(N(C)C)n3)c2c1` is reported as 85% (binding; 1 µM).
With `COc1ccc2c(O[C@@H]3C[C@H]4C(=O)N[C@]5(C(=O)O)CC5/C=C\CCCCC[C@H](NC(=O)OC5CCCC5)C(=O)N4C3)cc(-c3csc(NC(=O)C(C)C)n3)nc2c1C` (stereo partly drawn) the remaining binding was 94% (cell-free assay; competition with immobilised ligand; 1 µM).
